In ChEMBL document CHEMBL1152253, “Inhibition of the CRM1-mediated nucleocytoplasmic transport by N-azolylacrylates: structure-activity relationship and mechanism of action” (Bioorg Med Chem, 2008) one finds Activity and EC50 data, which are given here for 13 compounds.

In brackets after ≈: the same amount, converted by molar mass. Activity calls are given as the source filed them. No cut-off for these calls is given here.

What is called EC50 is the midpoint of the concentration-response curve.

Data set [1] has as its system Human immunodeficiency virus 1. Description: Antiviral activity against HIV1 NL4-3 infected in HEK293T cells assessed as inhibition of virion-associated p24 antigen production after 24 hrs by ELISA. It is filed as functional, organism-based. Conditions: for Activity: HEK-293T; for EC50: Human immunodeficiency virus 1, NL4-3, HEK-293T. The gist of the method:
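HEK 293T cells in DMEM with 10% heat-inactivated FCS were transfected with the HIV-1 molecular clone NL4-3 by calcium phosphate. Compounds were added at a range of concentrations. Virus-associated p24 antigen in the supernatant was measured by ELISA 24 h after compound addition.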
In general terms: ELISA stands for enzyme-linked immunosorbent assay.

The target of data set [2] is Exportin-1 (Homo sapiens) (UniProt O14980). Description: Inhibition of CRM1-mediated nucleocytoplasmic transport of HIV1 RevM5 mutant in human HeLa cells assessed as HIV1 RevM5-GFP nuclear localization at 10 ug/ml after 2 hrs by fluorescence microscopy. It is filed as cell-based. In outline:
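HeLa cells, grown in DMEM with 10% heat-inactivated FCS, 2 mM L-glutamine, 0.1% bicarbonate and gentamicin, were plated on glass-bottom dishes and transfected to express RevM5-GFP. RevM5-GFP is a Rev mutant that stays cytoplasmic but can still enter the nucleus. Compound was added, and after 2 h cellular RevM5-GFP distribution, nuclear versus cytoplasmic, was read by fluorescence microscopy with DIC images.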

Data set [3] shares this target. Description: Inhibition of CRM1-mediated nucleocytoplasmic transport of RevM5 mutant in HEK293 cells assessed as RevM5-GFP nuclear localization at 0.4 ug/ml after 2 hrs by fluorescence microscopy. It is filed as cell-based. The gist of the method:
(§1)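 HEK 293T cells in 96-well trays were transfected with pRevM5-GFP by calcium phosphate, and compound was added one day later. RevM5-GFP distribution was scored by fluorescence microscopy 2 h after addition. Mainly nuclear localization was scored positive; cytoplasmic localization was scored negative.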

For data set [4] the target is unchanged. Description: Inhibition of CRM1-mediated nucleocytoplasmic transport of RevM5 mutant in HEK293 cells assessed as RevM5-GFP nuclear localization at 10 ug/ml after 2 hrs by fluorescence microscopy. It counts as cell-based. The gist of the method:
as §1

The test system of data set [5] is HeLa. Description: Inhibition of Rev-BFP/CRM1Cys528Ser-EYFP mutant interaction in human HeLa cells assessed as Rev-BFP/CRM1Cys528Ser-EYFP nuclear colocalization after 2 hrs by fluorescence microscopy. It counts as cell-based. The gist of the method: (§2)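 HeLa cells were co-transfected with Rev-BFP and the EYFP-CRM1 Cys528 mutant. One day after transfection they were washed with PBS and treated with compound in complete DMEM. Co-localization was followed by live-cell confocal microscopy at 30, 120 and 180 min and 24 h.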

Data set [6] has as its target Exportin-1 (Homo sapiens) (UniProt O14980). Description: Inhibition of CRM1-mediated nucleocytoplasmic transport of RevM5 mutant in HEK293 cells assessed as RevM5-GFP nuclear localization at 0.08 ug/ml after 2 hrs by fluorescence microscopy. It counts as cell-based. In outline:
as §1

Data set [7] shares this target. Description: Inhibition of CRM1-mediated nucleocytoplasmic transport of RevM5 mutant in HEK293 cells assessed as RevM5-GFP nuclear localization at 2 ug/ml after 2 hrs by fluorescence microscopy. It is filed as cell-based. In outline:
as §1

Data set [8] concerns HeLa. Description: Inhibition of Rev-BFP/CRM1Cys528Ser-EYFP mutant interaction in human HeLa cells assessed as Rev-BFP/CRM1Cys528Ser-EYFP nuclear colocalization at 25 nM after 2 hrs by fluorescence microscopy. It counts as cell-based. In outline:
(§3)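 HeLa cells were co-transfected with Rev-BFP and CRM1-EYFP constructs (wild type or Cys528 mutant). One day later cells were PBS-washed and treated with compound in complete DMEM. Live cells were imaged by confocal microscopy at 30, 120 and 180 min and at 24 h. BFP was excited by a multiphoton laser at 760 nm, with emission collected at 390–480 nm. Read-out was Rev-dependent nucleolar co-localization of CRM1-EYFP.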

In data set [9] the test system is HeLa. Description: Inhibition of Rev-BFP/CRM1-EYFP interaction in human HeLa cells assessed as Rev-BFP/CRM1-EYFP nuclear colocalization by fluorescence microscopy. It is filed as cell-based. In outline:
as §3

A short description of data set [10]: Cytotoxicity against HIV1 3B infected human OM10.1 cells at 20 ug/mL after 48 hrs by MTT assay. It is filed as cell-based. In outline: (§4)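 Cytotoxicity was read by MTT viability staining on the same TNF-α-stimulated (1 ng/ml), twice-washed HIV-1(IIIB) chronically infected OM10.1 cultures (120,000 cells/well). Compound was present throughout the 48 h incubation at 37 °C.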
(In general: Formazan colour is commonly taken as a measure of viable cells.)

The subject of data set [11] is Human immunodeficiency virus 1. Description: Antiviral activity against HIV1 3B infected in human OM10.1 cells assessed as inhibition of TNF-alpha-induced viral p24 production at 5 ug/mL after 48 hrs by ELISA. It is filed as functional. The arrangement: scale not given: the % may be the effect or the level left. In outline: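 OM10.1 cells chronically infected with HIV-1(IIIB), grown in RPMI 1640 with 10% FCS, were washed twice to remove cell-free virus and seeded at 120,000 cells/well with compound. Cultures were stimulated with 1 ng/ml TNF-α and incubated 48 h at 37 °C. Supernatant p24 was measured by ELISA.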

A short description of data set [12]: Cytotoxicity against HIV1 3B infected human OM10.1 cells at 10 ug/mL after 48 hrs by MTT assay. It is filed as cell-based. In outline:
as §4

Data set [13] deals with HeLa. Description: Inhibition of Rev-BFP/CRM1-EYFP interaction in human HeLa cells assessed as Rev-BFP/CRM1-EYFP nuclear colocalization at 10 ug/mL after 120 mins by fluorescence microscopy. It counts as cell-based. In outline:
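HeLa cells on glass-bottom dishes, about 50% confluent, were co-transfected with Rev-BFP and CRM1-EYFP. One day later cells were washed with PBS and treated with compound in complete DMEM. Nucleolar co-localization of CRM1-EYFP with Rev was examined by live confocal microscopy at 30, 120 and 180 min and 24 h.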

The test system of data set [14] is HeLa. Description: Inhibition of Rev-BFP/CRM1Cys528Ser-EYFP mutant interaction in human HeLa cells assessed as Rev-BFP/CRM1Cys528Ser-EYFP nuclear colocalization at 10 ug/mL after 2 hrs by fluorescence microscopy. It counts as cell-based. In outline: as §2

Exportin-1 (Homo sapiens), sequence (O14980 whole entry): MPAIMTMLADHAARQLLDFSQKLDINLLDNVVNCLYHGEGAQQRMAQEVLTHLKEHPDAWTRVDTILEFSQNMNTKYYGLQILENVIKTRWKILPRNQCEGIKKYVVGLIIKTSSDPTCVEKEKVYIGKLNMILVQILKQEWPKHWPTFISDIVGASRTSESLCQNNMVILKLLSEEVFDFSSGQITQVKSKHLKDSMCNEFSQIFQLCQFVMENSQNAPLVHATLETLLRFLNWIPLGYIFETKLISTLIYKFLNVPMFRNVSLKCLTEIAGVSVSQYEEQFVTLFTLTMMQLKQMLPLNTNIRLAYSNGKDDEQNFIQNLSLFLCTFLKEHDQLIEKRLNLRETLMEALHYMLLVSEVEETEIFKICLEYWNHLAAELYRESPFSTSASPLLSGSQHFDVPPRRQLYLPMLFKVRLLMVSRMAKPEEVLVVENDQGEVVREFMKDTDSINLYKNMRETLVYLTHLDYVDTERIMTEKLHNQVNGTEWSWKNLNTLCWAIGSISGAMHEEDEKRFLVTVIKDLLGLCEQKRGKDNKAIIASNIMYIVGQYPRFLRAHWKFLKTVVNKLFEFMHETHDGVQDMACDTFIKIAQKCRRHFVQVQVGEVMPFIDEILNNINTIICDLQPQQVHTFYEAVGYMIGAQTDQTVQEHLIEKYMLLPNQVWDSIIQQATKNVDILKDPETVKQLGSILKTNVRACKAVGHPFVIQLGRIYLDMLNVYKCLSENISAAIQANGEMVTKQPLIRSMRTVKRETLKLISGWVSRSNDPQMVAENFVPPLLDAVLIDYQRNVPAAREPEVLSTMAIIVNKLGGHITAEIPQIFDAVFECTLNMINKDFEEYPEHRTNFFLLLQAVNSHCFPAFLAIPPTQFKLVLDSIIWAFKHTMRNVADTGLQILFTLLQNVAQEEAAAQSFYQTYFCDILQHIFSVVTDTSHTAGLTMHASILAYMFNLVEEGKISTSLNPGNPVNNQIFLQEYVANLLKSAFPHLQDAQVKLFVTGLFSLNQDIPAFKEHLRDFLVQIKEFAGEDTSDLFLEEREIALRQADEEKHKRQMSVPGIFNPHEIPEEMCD

As for `Cc1ccnc2c1NC(=O)c1cccnc1N2C1CC1`, the result in data set [1] was inactive.

As for `Clc1cccc(-c2nnn[nH]2)c1`, the result (in data set [2]; in [1]; in [3]; in data set [4]; in the data set with HeLa [5]; in data set [6]) was inactive. The result in data set [7] was inactive.

In the case of `CCC(=C/[C@H](C)C/C=C/C(C)=C/[C@@H](C)C(=O)[C@@H](C)[C@H](O)[C@@H](C)C/C(C)=C/C(=O)O)/C=C/[C@@H]1OC(=O)C=C[C@@H]1C`, the outcome in the data set on HeLa [8] and with HeLa [9] was inactive.

For `CCOC(=O)/C=C/n1ccnc1-c1ccccc1`, the outcome in [3], in data set [4], in data set [6] and in [7] was inactive.

For `Nc1cc(Cl)ccc1-c1nnn[nH]1`, the outcome in [3], in [4], in data set [6] and in [7] was inactive.

Take `CCOC(=O)/C=C/n1nnc(-c2cccc(Cl)c2)n1`: the Activity result was “Toxic” in data set [10], 94% in data set [11] and “Toxic” in data set [12]. The concentration giving a half-maximal response (EC50) in data set [1] stood at 0.6 µg/mL (≈ 2.15 µM). Besides, the outcome in data set [3] and in [6] was inactive. Also, the result in data set [4] was Active.

In the case of `Clc1ccccc1-c1nnn[nH]1`, the result in [3], in data set [4], in data set [6] and in data set [7] was inactive.

For `CCOC(=O)/C=C/n1nnc(-c2ccccc2Cl)n1`, the result in data set [3], in data set [6] and in [7] was inactive. For the same compound, the result in data set [4] was Active.

In the case of `CCOC(=O)/C=C\n1nnc(-c2cc(Cl)ccc2N)n1`, the outcome in data set [3], in data set [4] and in [7] was Active. In data set [6], the outcome was inactive.

Take `CCOC(=O)/C=C\n1nnnc1-c1cccc(I)c1`: the outcome in data set [3], in data set [4], in data set [6] and in [7] was inactive.

Take `CCOC(=O)/C=C/n1nnc(-c2cccc(F)c2)n1`: the result in data set [3], in data set [6] and in [7] was inactive. In data set [4], the result was Active.

Consider `CCOC(=O)/C=C\n1ccc(-c2ccccc2)n1`, for which the outcome in [3], in data set [4], in data set [6] and in data set [7] was inactive.

As to `CCOC(=O)/C=C\n1nnc(-c2cccc(Cl)c2)n1`, the Activity entry in [10] was “Toxic”; in [11] it was 94%; in data set [12], “Toxic”. Further, the outcome (in [2]; in the data set on HeLa [13]; in data set [4]; in data set [7]) was Active. In addition, the outcome (with HeLa [14]; in [6]) was inactive. Moreover, the concentration giving a half-maximal response (EC50) in data set [1] stood at 0.2 µg/mL (≈ 0.718 µM).
